These results are taken from ChEMBL document CHEMBL1124759, “Fluoronaphthyridines and quinolones as antibacterial agents. 2. Synthesis and structure-activity relationships of new 1-tert-butyl 7-substituted derivatives” (J Med Chem, 1990).

Converted amounts (≈) assume the structure as drawn.

One data set relates to Enterococcus faecalis. The data set can be described thus: In vitro minimum inhibitory concentration (MIC) against Enterococcus faecalis A 9808 at 37 degrees C for 18 h. The format is functional. The procedure, abridged:
(§1)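 Two-fold serial broth dilution in nutrient broth. Inoculum adjusted to 10^6 cfu/mL. Compounds tested from 0.0005 to 250 µg/mL.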

The subject of data set [1] is Escherichia coli. The data set is described as follows: In vitro minimum inhibitory concentration (MIC) against Escherichia coli A 15119 at 37 degrees C for 18 h. The format is functional. In short, it runs like this: as §1
For a further data set, the system named is Enterococcus faecium. The data set is described as follows: In vitro minimum inhibitory concentration (MIC) against Enterococcus faecium A 24885 at 37 degrees C for 18 h. The format is functional. In short, it runs like this: as §1
The subject of data set [2] is Klebsiella pneumoniae. The data set can be described thus: In vitro minimum inhibitory concentration (MIC) against Klebsiella pneumoniae A 9664 at 37 degrees Celsius for 18 h. The format is functional. The procedure, abridged:
as §1

The subject of another data set is Morganella morganii. The data set can be described thus: In vitro minimum inhibitory concentration (MIC) against Morganella morganii A 15153 at 37 degrees C for 18 h. The format is functional. The procedure, abridged:
as §1

In data set [3] the test system is Pseudomonas aeruginosa. The data set is described as follows: In vitro minimum inhibitory concentration (MIC) against Pseudomonas aeruginosa A 9843 at 37 degree C for 18 h. The format is functional. The procedure, abridged:
as §1

In data set [4] the test system is Staphylococcus aureus. The data set can be described thus: In vitro minimum inhibitory concentration (MIC) against Staphylococcus aureus Smith A 9537 at 37 degrees C for 18 hr. The format is functional. In short, it runs like this:
as §1

A further data set has as its system Serratia marcescens. The data set is described as follows: In vitro minimum inhibitory concentration (MIC) against Serratia marcescens A 20019 at 37 degrees C for 18 hr. The format is functional. In short, it runs like this:
as §1

In another data set the test system is Enterobacter cloacae. The data set can be described thus: In vitro minimum inhibitory concentration (MIC) against Enterobacter cloacae A 9656 at 37 degrees C for 18 h. The format is functional.
The subject of data set [5] is Escherichia coli. The data set is described as follows: In vitro minimum inhibitory concentration (MIC) against Escherichia coli A 15119 at 37 degrees Celsius for 18 h. The format is functional. The procedure, abridged: as §1
Data set [6] deals with Klebsiella pneumoniae. The data set can be described thus: In vitro minimum inhibitory concentration (MIC) against Klebsiella pneumoniae A 9664 at 37 degrees C for 18 h. The format is functional. The procedure, abridged: as §1
Data set [7] concerns Pseudomonas aeruginosa. The data set can be described thus: In vitro minimum inhibitory concentration (MIC) against Pseudomonas aeruginosa A 9843 at 37 degrees C for 18 h. The format is functional. The procedure, abridged: as §1
For data set [8], the system named is Escherichia coli. The data set is described as follows: Efficacy on systematic infections against Escherichia coli A 15119 after oral administration in mice. The format is functional. The following applies: read-out: PD50. The procedure, abridged:
(§2)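 Mice given compound orally after lethal systemic infection. Read-out is the oral dose protecting 50% of mice from death (PD50), reported in mg/kg.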

The test system of data set [9] is Klebsiella pneumoniae. The data set can be described thus: Efficacy on systematic infections against Klebsiella pneumoniae A 9664 after oral administration in mice. The format is functional. As to conditions: read-out: PD50. The procedure, abridged: as §2
In data set [10] the test system is Pseudomonas aeruginosa. The data set is described as follows: Efficacy on systematic infections against Pseudomonas aeruginosa A 9843 after oral administration in mice. As to conditions: read-out: PD50. The format is functional. The procedure, abridged: as §2
Data set [11] concerns Staphylococcus aureus. The data set can be described thus: Efficacy on systematic infections against Staphylococcus aureus Smith A 9537 after oral administration in mice. The following applies: read-out: PD50. The format is functional. In short, it runs like this:
as §2

In data set [12] the test system is Pseudomonas aeruginosa. The data set can be described thus: In vitro minimum inhibitory concentration (MIC) against Pseudomonas aeruginosa A 9843 at 37 degrees Celsius for 18 h. The format is functional. The procedure, abridged: as §1
Data set [13] in a line: Tested for aqueous solubility. The following applies: aqueous medium.
For data set [14], the system named is Staphylococcus aureus. The data set is described as follows: Efficacy on systematic infections against Staphylococcus aureus A 9537 after oral administration in mice. The format is functional. The following applies: read-out: PD50. In short, it runs like this:
as §2

A further data set is filed under the species Canis familiaris. As to conditions: dog, in vivo, po, 25 mg/kg.

A word on the MIC: it is the least concentration at which growth counts as inhibited. Read a low MIC as inhibition by little substance. As for `CC(C)(C)n1cc(C(=O)O)c(=O)c2cc(F)c(N3CCNC(CF)C3)nc21.CS(=O)(=O)O` (centres undefined), the MIC is 4 µg/mL in the data set with Enterococcus faecalis; 0.13 µg/mL in the data set on Escherichia coli [1]; 16 µg/mL against Enterococcus faecium; 0.13 µg/mL against Klebsiella pneumoniae [2]; 1 µg/mL in the data set with Morganella morganii; 4 µg/mL against Pseudomonas aeruginosa [3]. The minimal inhibitory concentration (MIC) stood at 0.13 µg/mL in the data set on Staphylococcus aureus [4], 1 µg/mL against Serratia marcescens and 0.06 µg/mL in the data set on Enterobacter cloacae.
Consider `CC(C)(C)n1cc(C(=O)O)c(=O)c2cc(F)c(N3C[C@@H](N)[C@@H](F)C3)nc21.CS(=O)(=O)O`, for which the MIC in the data set with Enterococcus faecalis is 0.5 µg/mL; in the data set on Escherichia coli [5], 0.25 µg/mL; against Enterococcus faecium, 4 µg/mL; in the data set on Klebsiella pneumoniae [6] it was 0.06 µg/mL; in the data set with Morganella morganii it was 0.5 µg/mL; in the data set with Pseudomonas aeruginosa [3], 2 µg/mL. Also, the minimum inhibitory concentration (MIC) worked out at 0.015 µg/mL with Staphylococcus aureus [4], 0.5 µg/mL in the data set with Serratia marcescens and 0.25 µg/mL in the data set on Enterobacter cloacae.
As to `CN1CCN(c2nc3c(cc2F)c(=O)c(C(=O)O)cn3C(C)(C)C)CC1`, the MIC was 2 µg/mL (≈ 5.52 µM) in the data set with Enterococcus faecalis; 0.06 µg/mL (≈ 0.166 µM) with Escherichia coli [1]; 0.5 µg/mL (≈ 1.38 µM) against Enterococcus faecium; 0.06 µg/mL (≈ 0.166 µM) in the data set with Klebsiella pneumoniae [6]; 0.5 µg/mL (≈ 1.38 µM) against Morganella morganii; 1 µg/mL (≈ 2.76 µM) with Pseudomonas aeruginosa [7]. For the same molecule, the results for the MIC against Staphylococcus aureus [4], in the data set on Serratia marcescens and in the data set on Enterobacter cloacae were 0.06 µg/mL (≈ 0.166 µM), 0.25 µg/mL (≈ 0.69 µM) and 0.06 µg/mL (≈ 0.166 µM), respectively.
`O=C(O)c1cn(C2CC2)c2cc(N3CCNCC3)c(F)cc2c1=O` [CIPROFLOXACIN]: the MIC was 0.5 µg/mL (≈ 1.51 µM) in the data set on Enterococcus faecalis; 4 µg/mL (≈ 12.1 µM) against Enterococcus faecium; 0.03 µg/mL (≈ 0.0905 µM) against Klebsiella pneumoniae [6]; 0.015 µg/mL (≈ 0.0453 µM) with Morganella morganii; 0.13 µg/mL (≈ 0.392 µM) in the data set on Pseudomonas aeruginosa [3]; 0.13 µg/mL (≈ 0.392 µM) with Staphylococcus aureus [4]. 0.3 µg/mL (≈ 0.905 µM) was the least that counted as inhibitory against Serratia marcescens (MIC). Also, the ED50 in the data set with Escherichia coli [8] turned out to be 1 mg/kg; in the data set with Klebsiella pneumoniae [9] it was 1.5 mg/kg; in the data set on Pseudomonas aeruginosa [10] it was 2.6 mg/kg; in the data set on Staphylococcus aureus [11], 3.4 mg/kg.
`CCNCC1CCN(c2nc3c(cc2F)c(=O)c(C(=O)O)cn3C(C)(C)C)C1` (centres undefined): the MIC was found to be 2 µg/mL (≈ 5.12 µM) with Enterococcus faecalis; 0.13 µg/mL (≈ 0.333 µM) with Escherichia coli [1]; 8 µg/mL (≈ 20.5 µM) in the data set on Enterococcus faecium; 0.25 µg/mL (≈ 0.64 µM) against Klebsiella pneumoniae [6]; 1 µg/mL (≈ 2.56 µM) in the data set on Morganella morganii; 2 µg/mL (≈ 5.12 µM) in the data set with Pseudomonas aeruginosa [12]. For the same molecule, the MIC came to 0.13 µg/mL (≈ 0.333 µM) in the data set with Staphylococcus aureus [4], 1 µg/mL (≈ 2.56 µM) in the data set with Serratia marcescens and 0.25 µg/mL (≈ 0.64 µM) against Enterobacter cloacae.
What is called solubility is the dissolved amount per volume that the medium holds. The low end stands for little dissolved substance, the high end for much dissolved substance. Molecule `CC(C)(C)n1cc(C(=O)O)c(=O)c2cc(F)c(N3CCNCC3)cc21` showed a solubility in [13] of 130 µg/mL (≈ 374 µM). Besides, the MIC is 1 µg/mL (≈ 2.88 µM) against Enterococcus faecalis; 0.06 µg/mL (≈ 0.173 µM) in the data set on Escherichia coli [1]; 4 µg/mL (≈ 11.5 µM) with Enterococcus faecium; 0.13 µg/mL (≈ 0.374 µM) with Klebsiella pneumoniae [6]; 0.25 µg/mL (≈ 0.72 µM) in the data set on Morganella morganii; 0.5 µg/mL (≈ 1.44 µM) in the data set with Pseudomonas aeruginosa [7]. The MIC with Staphylococcus aureus [4] amounted to 0.06 µg/mL (≈ 0.173 µM); against Serratia marcescens, 0.5 µg/mL (≈ 1.44 µM); in the data set on Enterobacter cloacae it was 0.13 µg/mL (≈ 0.374 µM). For the same molecule, the ED50 stood at 21.7 mg/kg in the data set with Escherichia coli [8], 10.3 mg/kg in the data set with Klebsiella pneumoniae [9], 29 mg/kg with Pseudomonas aeruginosa [10] and 2.4 mg/kg in the data set on Staphylococcus aureus [14].
Take `CCn1cc(C(=O)O)c(=O)c2cc(F)c(N3CCNCC3)cc21` [NORFLOXACIN]: the MIC in the data set with Enterococcus faecalis was 4 µg/mL (≈ 12.5 µM); with Escherichia coli [1], 0.13 µg/mL (≈ 0.407 µM); in the data set on Enterococcus faecium, 8 µg/mL (≈ 25.1 µM); with Klebsiella pneumoniae [6], 0.03 µg/mL (≈ 0.0939 µM); in the data set on Morganella morganii, 0.015 µg/mL (≈ 0.047 µM); against Pseudomonas aeruginosa [3], 0.5 µg/mL (≈ 1.57 µM). For the same molecule, the MIC with Staphylococcus aureus [4] is 0.25 µg/mL (≈ 0.783 µM); against Serratia marcescens it was 0.13 µg/mL (≈ 0.407 µM); in the data set on Enterobacter cloacae, 0.06 µg/mL (≈ 0.188 µM). Also, the ED50 is 13 mg/kg with Escherichia coli [8], 8 mg/kg in the data set with Klebsiella pneumoniae [9], 12.6 mg/kg in the data set on Pseudomonas aeruginosa [10] and 1.9 mg/kg in the data set with Staphylococcus aureus [11].
The AUC is the area under the concentration-time curve, a measure of exposure. For the molecule `CC(C)(C)n1cc(C(=O)O)c(=O)c2cc(F)c(N3CCNCC3)nc21`, the solubility in data set [13] worked out at 820 µg/mL (≈ 2350 µM). Further, the MIC against Enterococcus faecalis amounted to 0.5 µg/mL (≈ 1.44 µM); against Escherichia coli [1] it was 0.015 µg/mL (≈ 0.0431 µM); with Enterococcus faecium it was 8 µg/mL (≈ 23 µM); with Klebsiella pneumoniae [6], 0.13 µg/mL (≈ 0.373 µM); against Morganella morganii, 0.25 µg/mL (≈ 0.718 µM); in the data set with Pseudomonas aeruginosa [7] it was 1 µg/mL (≈ 2.87 µM). For the same molecule, the MIC with Staphylococcus aureus [4] was determined as 0.06 µg/mL (≈ 0.172 µM); in the data set with Serratia marcescens, 0.25 µg/mL (≈ 0.718 µM); in the data set with Enterobacter cloacae, 0.06 µg/mL (≈ 0.172 µM). For the same molecule, the ED50 came to 4.7 mg/kg in the data set with Escherichia coli [8], 4.8 mg/kg in the data set with Klebsiella pneumoniae [9], 10.9 mg/kg in the data set on Pseudomonas aeruginosa [10] and 1.1 mg/kg in the data set on Staphylococcus aureus [14]. The same molecule gave an AUC in the data set filed under Canis familiaris of 50000 ng·h/mL.
